Published values gathered from unrelated publications.
Lines come from different studies, so protocols differ.

Compound | tested on | test | test system | setting | measurement | result
CC(C)(O)c1cn(-c2ccc(-c3cc(F)c(CO)c(S(C)(=O)=O)c3)cc2F)c(C(C)(C)c2c(Cl)cccc2Cl)n1 |  |  | male cynomolgus monkey, plasma | intravenous, 1 mg/kg, single dose | half-life | 10 to 12 h
CN(C(=O)n1cnc(-c2ccc[n+]([O-])c2)c1)C1CCCCC1 |  |  | male cynomolgus monkey, plasma | oral, 0.3 mg/kg | half-life | 2.2 h
COc1cc(/C=C/C(=O)c2ccccc2O)cc(OC)c1OC | BV-2 | cell growth or viability, resazurin |  |  | CC50 | > 40 µM
CCN(CC)C(=O)[C@@]1(c2ccccc2)C[C@H]1CN |  |  | male cynomolgus monkey, plasma | oral, 30 mg/kg | half-life | 6.3 h
C=CC(=O)N1CC2CC(n3nc(-c4ccc(C(=O)Nc5ccccn5)cc4)c4c(N)ncnc43)CC2C1 (centres unmarked) |  |  | male Wistar rat, plasma | oral, 10 mg/kg | Cmax | 820 ng/mL
COc1cc2c3c(n(CCCN4CCOCC4)c(=O)c2cc1OC)-c1cc2c(cc1C3=O)OCO2 |  |  | male Fischer 344 rat, plasma | intravenous, 24 mg/m², single dose | Cmax | 335 ng/mL
O=C(Nc1ccccc1OS(=O)(=O)c1ccc(F)cc1)c1ccc2ncccc2c1 | 1321-N1 | cell growth or viability, MTT |  | 100 µM, 24 h | viability | 82%
CCCC[C@@H]1NC(=O)[C@H](Cc2ccc(O)cc2)NC(=O)[C@@H]2CCCN2C(=O)[C@H](CC(=O)O)NC(=O)[C@H](C)NC(=O)[C@H](Cc2ccccc2)NC(=O)[C@@H]2CSCCC(=O)N3CN(CN(C3)C(=O)CCSC[C@@H](C(=O)N[C@@H](C)C(N)=O)NC1=O)C(=O)CCSC[C@H](NC(C)=O)C(=O)N[C@@H](CC(C)(C)C)C(=O)N1CCC[C@H]1C(=O)N[C@@H](CCC(=O)O)C(=O)N[C@H](CCCCNC(=O)CCc1cn(CCOCCOCCOCCOCCOCCC(=O)N[C@H]3CSCCC(=O)N4CN5CN(C4)C(=O)CCSC[C@H](NC(=O)[C@@H](CC(=O)O)NC(=O)[C@H](Cc4cccc6ccccc46)NC(=O)[C@@H]4CCCN4C3=O)C(=O)N[C@@H](CCSC)C(=O)N[C@@H](CCCCNC(=N)N)C(=O)N[C@@H](CC(=O)O)C(=O)N[C@@H](Cc3c[nH]c4ccccc34)C(=O)N[C@@H](CO)C(=O)N[C@@H]([C@@H](C)O)C(=O)N3CCC[C@H]3C(=O)N3C[C@H](O)C[C@H]3C(=O)N[C@@H](Cc3c[nH]c4ccccc34)C(=O)N[C@H](C(N)=O)CSCCC5=O)nn1)C(=O)N1CCC[C@H]1C(=O)N[C@@H](Cc1ccc(O)cc1)C(=O)N2 |  |  | cynomolgus monkey, plasma | intravenous, 1 mg/kg, infusion | half-life | 0.5 h
